Reference: ChEMBL document CHEMBL5303300, “EUbOPEN Chemogenomics Library - Multiplex” (2023)
Values joined by “and” are separate entries in the source; they are usually repeats but may differ in a detail not shown here. Equal values may be shown once.

Test system: HEK-293T
Assay: Multiplex assay against HEK293T
Assay type: toxicity, cell-based
Settings: human, number of replicates 2
How it was run: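 Compound was added to live cells that had been stained at seeding with Hoechst33342, BioTracker Green Microtubule Cytoskeleton Dye, MitoTracker Red and Annexin V Alexa Fluor 680, and imaging followed on a CQ1 microscope at 37°C and 5% CO2. CellPathfinder machine-learning gating divided cells into Hoechst high-intensity objects or normal cells, normal cells into healthy, pyknosed or fragmented nuclei, and pyknosed cells into mitotic or apoptotic. Tubulin, mitochondrial-mass and membrane-permeability phenotypes are per cents of healthy-nucleus cells.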

[1] = 12 h, 1 µM, compound concentration 1 uM
[2] = 12 h, 10 µM, compound concentration 10 uM
[3] = 24 h, 1 µM, compound concentration 1 uM
[4] = 24 h, 10 µM, compound concentration 10 uM
[5] = 48 h, 1 µM, compound concentration 1 uM
[6] = 48 h, 10 µM, compound concentration 10 uM

In the case of `O=C(Nc1ccnc(NC(=O)C2CC2)c1)c1c(Cl)cccc1Cl`, the “Population Apoptotic (%)” value [1] is reported as 42% and 49%, the “Population Fragmented Nuclei (%)” value [1] is reported as 3% and 2% and the “Population Healthy Nuclei (%)” value [1] is reported as 81% and 83%. For the same molecule, the “Population Hoechst High Intensity Objects (%)” value [1] was 9% and 5%, the “Population Membrane Permeable-Phenotype (%)” value [1] was 3% and 7% and the “Population Mitochondria Different-Phenotype (%)” value [1] was 11% and 10%. For the same molecule, the “Population Mitotic Cells (%)” value [1] was 57% and 50%, the “Population Normal (%)” value [1] was 90% and 94% and the “Population Pyknosed Nuclei (%)” value [1] was 15% and 14%. For the same molecule, the “Population Tubulin-Different-Phenotype (%)” value [1] was 43% and 37%, the “Total Cell Count” value [1] was 735 and 602 and the “Population Apoptotic (%)” value [2] was 55% and 57%. The “Population Fragmented Nuclei (%)” value [2] was 3% and 2%, the “Population Healthy Nuclei (%)” value [2] was 92% and 91% and the “Population Hoechst High Intensity Objects (%)” value [2] was 3%. The “Population Membrane Permeable-Phenotype (%)” value [2] was 5% and 3%, the “Population Mitochondria Different-Phenotype (%)” value [2] was 8% and 9% and the “Population Mitotic Cells (%)” value [2] was 44% and 42%. The “Population Normal (%)” value [2] was 96%, the “Population Pyknosed Nuclei (%)” value [2] was 3% and 5% and the “Population Tubulin-Different-Phenotype (%)” value [2] was 32% and 35%. For the same molecule, the “Total Cell Count” value [2] was 713 and 727, the “Population Apoptotic (%)” value [3] was 37% and 50% and the “Population Fragmented Nuclei (%)” value [3] was 4%. For the same molecule, the “Population Healthy Nuclei (%)” value [3] was 84% and 85%, the “Population Hoechst High Intensity Objects (%)” value [3] was 5% and 6% and the “Population Membrane Permeable-Phenotype (%)” value [3] was 4% and 3%. For the same molecule, the “Population Mitochondria Different-Phenotype (%)” value [3] was 3%, the “Population Mitotic Cells (%)” value [3] was 62% and 50% and the “Population Normal (%)” value [3] was 94% and 93%. The “Population Pyknosed Nuclei (%)” value [3] was 10% and 9%, the “Population Tubulin-Different-Phenotype (%)” value [3] was 17% and 19% and the “Total Cell Count” value [3] was 1049 and 883. The “Population Apoptotic (%)” value [4] was 42% and 69%, the “Population Fragmented Nuclei (%)” value [4] was 3% and 5% and the “Population Healthy Nuclei (%)” value [4] was 92% and 90%. For the same molecule, the “Population Hoechst High Intensity Objects (%)” value [4] was 4% and 3%, the “Population Membrane Permeable-Phenotype (%)” value [4] was 1% and the “Population Mitochondria Different-Phenotype (%)” value [4] was 2% and 3%. The “Population Mitotic Cells (%)” value [4] was 57% and 30%, the “Population Normal (%)” value [4] was 95% and 96% and the “Population Pyknosed Nuclei (%)” value [4] was 3% and 4%. The “Population Tubulin-Different-Phenotype (%)” value [4] was 14% and 15%, the “Total Cell Count” value [4] was 757 and 769 and the “Population Apoptotic (%)” value [5] was 19% and 24%. For the same molecule, the “Population Fragmented Nuclei (%)” value [5] was 9% and 7%, the “Population Healthy Nuclei (%)” value [5] was 85% and 87% and the “Population Hoechst High Intensity Objects (%)” value [5] was 7%. For the same molecule, the “Population Membrane Permeable-Phenotype (%)” value [5] was 3% and 4%, the “Population Mitochondria Different-Phenotype (%)” value [5] was 0% and 1% and the “Population Mitotic Cells (%)” value [5] was 80% and 75%. For the same molecule, the “Population Normal (%)” value [5] was 92%, the “Population Pyknosed Nuclei (%)” value [5] was 4% and the “Population Tubulin-Different-Phenotype (%)” value [5] was 10% and 11%. For the same molecule, the “Total Cell Count” value [5] was 2441 and 1608, the “Population Apoptotic (%)” value [6] was 38% and 32% and the “Population Fragmented Nuclei (%)” value [6] was 11%. For the same molecule, the “Population Healthy Nuclei (%)” value [6] was 86% and 85%, the “Population Hoechst High Intensity Objects (%)” value [6] was 6% and 5% and the “Population Membrane Permeable-Phenotype (%)” value [6] was 1% and 0%. For the same molecule, the “Population Mitochondria Different-Phenotype (%)” value [6] was 2%, the “Population Mitotic Cells (%)” value [6] was 61% and 67% and the “Population Normal (%)” value [6] was 93% and 94%. The “Population Pyknosed Nuclei (%)” value [6] was 2% and 3%, the “Population Tubulin-Different-Phenotype (%)” value [6] was 8% and 7% and the “Total Cell Count” value [6] was 1085 and 965.
With `C=CC(=O)Nc1cccc(C)c1Nc1ncc2cc(-c3c(Cl)c(OC)cc(OC)c3Cl)ccc2n1` the “Population Apoptotic (%)” value [1] was 39% and 35%, the “Population Fragmented Nuclei (%)” value [1] was 3% and the “Population Healthy Nuclei (%)” value [1] was 87%. For the same molecule, the “Population Hoechst High Intensity Objects (%)” value [1] was 7% and 5%, the “Population Membrane Permeable-Phenotype (%)” value [1] was 2% and 1% and the “Population Mitochondria Different-Phenotype (%)” value [1] was 16% and 12%. For the same molecule, the “Population Mitotic Cells (%)” value [1] was 60% and 64%, the “Population Normal (%)” value [1] was 92% and 94% and the “Population Pyknosed Nuclei (%)” value [1] was 8% and 9%. For the same molecule, the “Population Tubulin-Different-Phenotype (%)” value [1] was 40% and 41%, the “Total Cell Count” value [1] was 760 and 929 and the “Population Apoptotic (%)” value [2] was 71% and 67%. For the same molecule, the “Population Fragmented Nuclei (%)” value [2] was 4%, the “Population Healthy Nuclei (%)” value [2] was 71% and 77% and the “Population Hoechst High Intensity Objects (%)” value [2] was 20% and 14%. The “Population Membrane Permeable-Phenotype (%)” value [2] was 2% and 3%, the “Population Mitochondria Different-Phenotype (%)” value [2] was 42% and 39% and the “Population Mitotic Cells (%)” value [2] was 28% and 32%. For the same molecule, the “Population Normal (%)” value [2] was 79% and 85%, the “Population Pyknosed Nuclei (%)” value [2] was 24% and 18% and the “Population Tubulin-Different-Phenotype (%)” value [2] was 55% and 47%. For the same molecule, the “Total Cell Count” value [2] was 374 and 381, the “Population Apoptotic (%)” value [3] was 35% and 39% and the “Population Fragmented Nuclei (%)” value [3] was 6% and 4%. The “Population Healthy Nuclei (%)” value [3] was 85% and 88%, the “Population Hoechst High Intensity Objects (%)” value [3] was 5% and 7% and the “Population Membrane Permeable-Phenotype (%)” value [3] was 1% and 0%. The “Population Mitochondria Different-Phenotype (%)” value [3] was 4% and 6%, the “Population Mitotic Cells (%)” value [3] was 64% and 60% and the “Population Normal (%)” value [3] was 94% and 92%. The “Population Pyknosed Nuclei (%)” value [3] was 7%, the “Population Tubulin-Different-Phenotype (%)” value [3] was 26% and 25% and the “Total Cell Count” value [3] was 1252 and 1297. For the same molecule, the “Population Apoptotic (%)” value [4] was 70% and 60%, the “Population Fragmented Nuclei (%)” value [4] was 5% and 3% and the “Population Healthy Nuclei (%)” value [4] was 71% and 77%. For the same molecule, the “Population Hoechst High Intensity Objects (%)” value [4] was 17% and 11%, the “Population Membrane Permeable-Phenotype (%)” value [4] was 2% and 0% and the “Population Mitochondria Different-Phenotype (%)” value [4] was 32% and 24%. The “Population Mitotic Cells (%)” value [4] was 29% and 40%, the “Population Normal (%)” value [4] was 83% and 88% and the “Population Pyknosed Nuclei (%)” value [4] was 23% and 18%. The “Population Tubulin-Different-Phenotype (%)” value [4] was 32% and 29%, the “Total Cell Count” value [4] was 453 and 428 and the “Population Apoptotic (%)” value [5] was 12%. For the same molecule, the “Population Fragmented Nuclei (%)” value [5] was 12% and 9%, the “Population Healthy Nuclei (%)” value [5] was 84% and 87% and the “Population Hoechst High Intensity Objects (%)” value [5] was 8% and 11%. For the same molecule, the “Population Membrane Permeable-Phenotype (%)” value [5] was 5% and 2%, the “Population Mitochondria Different-Phenotype (%)” value [5] was 0% and 1% and the “Population Mitotic Cells (%)” value [5] was 87%. For the same molecule, the “Population Normal (%)” value [5] was 91% and 88%, the “Population Pyknosed Nuclei (%)” value [5] was 2% and 3% and the “Population Tubulin-Different-Phenotype (%)” value [5] was 10% and 15%. The “Total Cell Count” value [5] was 3082 and 2641, the “Population Apoptotic (%)” value [6] was 50% and 52% and the “Population Fragmented Nuclei (%)” value [6] was 5% and 3%. The “Population Healthy Nuclei (%)” value [6] was 84% and 85%, the “Population Hoechst High Intensity Objects (%)” value [6] was 11% and 8% and the “Population Membrane Permeable-Phenotype (%)” value [6] was 1%. For the same molecule, the “Population Mitochondria Different-Phenotype (%)” value [6] was 8% and 9%, the “Population Mitotic Cells (%)” value [6] was 50% and 47% and the “Population Normal (%)” value [6] was 88% and 91%. For the same molecule, the “Population Pyknosed Nuclei (%)” value [6] was 9% and 11%, the “Population Tubulin-Different-Phenotype (%)” value [6] was 12% and the “Total Cell Count” value [6] was 751 and 603.
